Source: PubChem BioAssay
aDG glyco act: activators of alpha-DG glycosylation, primary screen, uHTS, Pro5-aDG cells, AlphaScreen; alpha-DG glycosylation AlphaScreen (IIH6); 0% Pro5, 100% B10-LARGE cell signal; activation, % at 10 µM; 360,000 tested, 0.22% active;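 active = activation of at least 8% versus controls, or a plate z-score of at least 8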;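 note: Pro5 are CHO cells carrying HIG-tagged alpha-DG that lacks glycosylation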
Tn6 DDE FP: inhibitors of Tn6 peptide binding to fibrin DD(E), primary screen, biochemical, fluorescence polarization, human fibrin, Tn6 probe | Fibrin DD(E) TRITC-Tn6 fluorescence polarization displacement | inhibition, % at 8.3 µM | AID 720509, 2013 | Fibrinogen beta chain (Homo sapiens), P02675 | 370,000 tested, 0.21% active;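 active = inhibition above a per-campaign cutoff: mean of compounds within control limits plus 3 SD, cut at about 15% in these data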
DDE Tn7 FP inh: inhibitors of Tn7 peptide binding to fibrin DD(E), primary screen, biochemical, fluorescence polarization, human fibrin, Tn7 probe. FP displacement of FITC-Tn7 peptide from fibrin DD(E); 0% = median of compound wells per plate. inhibition, % at 8.3 µM. 370,000 tested, 0.13% active. AID 720508, 2013;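 active = inhibition above the mean of compounds falling within the control limits plus 3 SD of them, cut at about 14% in these data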
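Assay system: human fibrin DD(E). Input: DD(E) 2 µM final. Medium: Tris buffer with calcium and detergent, pH 7.8. Compound dosing: single point at 8.3 µM. Timing: 10 min plus 3 h, room temperature. Technique: fluorescence polarization of the labelled Tn7 tracer. Read-out: percent inhibition. Replicates: singlicate testing.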
NRP1-CendR mod: modulators of CendR peptide binding to NRP-1, primary screen, biochemical, fluorescence polarization, uHTS; Neuropilin-1 (Homo sapiens), O14786; FAM-RPARPAR peptide binding to NRP-1; inhibition, % at 25 µM; 360,000 tested, 0.85% active;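 active = inhibition or corrected inhibition above about 18%, plus a signal ratio from 0.5 to 1.5, limit read from the data, passing the limit was not always enough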
Numbers stand for hits; 0 = inactive; - = not tested or not shown. Hits are enriched below; roughly 1.3% of the tested compounds scored in any of these assays.

SMILES	aDG glyco act	Tn6 DDE FP	DDE Tn7 FP inh	NRP1-CendR mod
O=S1(=O)N[C@@H](Cc2ccccc2)COc2cccc(N3CCCC3)c21	-	0	0	-
Nc1n[nH]c2cc(=O)n(-c3cccc(C(F)(F)F)c3)nc12	0	0	0	0
O=C1NC[C@H](CCCCN2CCN(CCC3CCCCC3)C(=O)C2=O)N(CC2CCCCC2)C1=O	0	0	0	0
C[C@@]12C(=O)N(CC3CCCO3)CC(=O)N1[C@@H]1c3ccccc3OC[C@@H]1[C@@H]2c1ccccc1 (some centres not stated)	0	0	0	0
CCOC(=O)C1=CCC(c2ccc(C#N)cc2)N(S(=O)(=O)c2ccc(C)cc2)C1 (configuration not stated)	0	0	0	0
COc1cc(NC(=O)c2ccc(-c3cccnc3)c3ccoc23)cc(OC)c1OC	0	0	0	0
O=C1C=C(NCc2ccccc2)c2ccccc2C1=O	8.7	0	0	0
NC(=O)N1c2ccccc2CC(=O)c2ccccc21	0	0	0	34.8
COc1ccc(C2=CC(c3ccc(F)cc3)n3nnnc3N2)cc1 (configuration not stated)	0	0	0	35
C=CC[C@@H](CC(=O)N[C@@H](CO)Cc1ccccc1)C(=O)N[C@@H](COC(=O)[C@@H](CC=C)CC(=O)OC(C)(C)C)Cc1c[nH]c2ccccc12	0	0	0	0
Cc1nn(-c2ccccc2)c2sc(C(=O)NCCc3ccc(Cl)cc3)cc12	-	0	0	-
CCC(=O)N1CCc2cc(Br)c(S(=O)(=O)NC3CCN(Cc4ccccc4)CC3)cc21	-	0	0	-
c1ccc(Cn2cc(CSc3ccccc3)nn2)cc1	0	0	0	28
Cc1ccc(-n2c(O)c(/C=N/Nc3ccc(S(=O)(=O)N4CCOCC4)cc3[N+](=O)[O-])c3ccccc3c2=O)c(C)c1	0	0	0	46
CN1C=CC2=C(C#N)C(N)C(C#N)(C#N)[C@H](c3ccccc3)[C@H]2C1 (some centres not stated)	0	0	0	23
O=C(Nc1cccc(Br)c1)c1ccc(CSc2ccccc2)cc1	0	0	0	39.9
Fc1ccccc1C(c1nnnn1C1CCCC1)N1CCN(Cc2ccccc2)CC1 (configuration not stated)	0	0	0	22
CCOC(=O)NN=C1c2ccccc2-c2ccccc21	0	0	0	0
CC(C)OC(=O)c1ccc(NC(=O)c2ccccc2)cc1	0	0	0	35
COc1ccc(N=C2C(=Nc3ccc(OC)cc3)N(c3ccc(N(C)C)cc3)C(=S)N2c2ccc(OC)cc2)cc1	0	0	0	26.0
COc1ccc(C(=O)Nc2ccc3c(c2)OCCO3)cc1S(=O)(=O)N1CCOCC1	0	0	0	0
O=C(CSc1nnc2c(n1)[nH]c1ccc(F)cc12)N1CCOCC1	0	0	0	0
COCCN(C(=O)C1CC(=O)N(Cc2ccccc2)C1)c1nc(-c2ccc([N+](=O)[O-])cc2)cs1 (configuration not stated)	0	0	0	0
COCCSc1nnc(-c2cccnc2)n1Cc1ccccc1	-	0	0	-
O=C1C(Br)=Cc2cccc3cccc1c23	0	0	0	26.6
SMILES	aDG glyco act	Tn6 DDE FP	DDE Tn7 FP inh	NRP1-CendR mod
C[C@H]1[C@H](N(C)C)CC[C@@]23CCCN2C(=O)CCC[C@@H]13	-	0	0	-
Cc1cc(C)cc(OCC(=O)N/N=C/c2ccc([N+](=O)[O-])o2)c1	0	0	0	0
CC(=O)Nc1ccc(S(=O)(=O)N(C)C2CCN(C)CC2)cc1	0	0	0	0
Cc1ccc(-n2nnnc2CNC(=O)C2CC(=O)N(c3ccccc3)C2)cc1C (configuration not stated)	0	0	0	28.2
COc1cc2c(cc1OC)C(=O)C(Br)CC2 (configuration not stated)	0	-	-	26
Cc1c(C(=O)OCC[N+]2(C)CCCCC2)oc2ccccc12	0	0	0	48
COc1ccc(/C=N\NS(=O)(=O)c2ccc(Cl)cc2)cc1COc1ccccc1[N+](=O)[O-]	0	0	0	24.4
Cc1ccc(S(=O)(=O)N2CC3C(=O)C[C@@H](c4ccccc4)N(S(=O)(=O)c4cccc(Cl)c4)C3CC2c2ccccc2)cc1 (some centres not stated)	0	0	0	0
O=C(c1ccc(Cl)c(S(=O)(=O)N2CCCCC2)c1)N1CCN(c2ccccc2)CC1	0	0	0	0
Cc1cc(O)cc(O)c1-c1onc(C(F)(F)F)c1-c1cscn1	0	0	0	0
O=C(Nc1ccc(N2C(=O)CC(c3ccccc3)C2=O)c(Cl)c1)c1ccccn1 (configuration not stated)	-	0	0	-
Cn1cc(CN2CCCC(C(=O)Nc3cccc(-c4cc5ccccc5[nH]4)c3)C2)cn1 (configuration not stated)	0	0	0	0
CC1(C)Oc2c(ccc(O)c2CN2CCOCC2)C2=C1CCCC2	0	0	0	0
COC1(OC)N=C(N)C2(C#N)C(c3cccc(Oc4ccccc4)c3)C12C#N (configuration not stated)	0	0	0	25.8
COc1ccc(NC(=O)CSc2nccn2-c2ccccc2)c(OC)c1	0	0	0	26
Cc1ccccc1NC(=O)CSc1nnc(NC(=O)c2ccco2)s1	0	0	0	0
COc1cc(N)c(Cl)cc1C(=O)OCC(=O)NCC1CCCCC1	0	0	0	0
Nc1ccn(CC(=O)NCc2ccc3c(c2)OCO3)c(=O)n1	0	0	0	21.1
c1ccc(Cn2nnnc2C(c2ccccc2)N2CCN(c3nc4ccccc4s3)CC2)cc1 (configuration not stated)	0	0	0	0
O=[N+]([O-])c1cc(-c2csc(NCCc3nc4cc(C(F)(F)F)ccc4n3CCCO)n2)ccc1Cl	0	0	0	28
COc1ccc(N2C(=NC(=O)C(C)Oc3ccccc3)SC3CS(=O)(=O)CC32)cc1 (configuration not stated)	0	0	0	27.5
COc1ccc(CCNC(=O)CC(=O)N/N=C\c2ccc(OCC(N)=O)cc2)cc1OC	0	0	0	0
C[C@H](NC(=O)c1[nH]cnc1C(=O)Nc1ccc(Cl)cc1)c1ccccc1	0	0	0	37.0
O=C(CCn1nnc(-c2cccs2)n1)N1CCCCC1	-	0	0	-
CC1OC(OC2C(Oc3c(-c4ccc(O)cc4)oc4cc(O)cc(O)c4c3=O)OC(COC3O[C@@H](C)[C@H](O)[C@@H](O)C3O)C(O)C2O)C(O)C(O)C1O (some centres not stated)	0	0	0	0
CCOc1cc(C(=O)NCCN2CCOCC2)cc(OCC)c1OCC	0	0	0	26
CCOC(=O)C[C@H]1c2cc(C(F)(F)F)ccc2S(=O)(=O)N1Cc1ccccc1	0	0	0	26.1
COC(=O)C1=C(C)N(Cc2ccccc2C(F)(F)F)C(=NCc2cccc(C(F)(F)F)c2)NC1c1ccc(F)cc1 (configuration not stated)	-	0	0	-
COc1ccccc1N(CC(=O)N1CCc2ccccc2C1)S(C)(=O)=O	0	0	0	25
CCc1ccccc1NC(=O)c1ccccc1N1C(=O)C2C3C=CC(C3)C2C1=O (configuration not stated)	0	0	0	22
